Assay results published in ChEMBL document CHEMBL1132174, “Anti-AIDS agents. 37. Synthesis and structure-activity relationships of (3'R,4'R)-(+)-cis-khellactone derivatives as novel potent anti-HIV agents” (J Med Chem, 1999).

Key:
[1] = system: Human immunodeficiency virus 1; assay: Anti-HIV activity in H9 lymphocytes.; format: functional, organism-based
[2] = system: Human immunodeficiency virus 1; assay: Antiviral activity against HIV-1 in H9 lymphocytes.; format: functional, organism-based
[3] = Therapeutic index in H9 lymphocytes.; format: cell-based; conditions: human, read-out: Therapeutic index
[4] = Therapeutic index value of the cpmpound against CEM-SS cells; format: cell-based; conditions: human, read-out: Therapeutic index
In short: (§1)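 Run at NCI in the CEM-SS T4 lymphocyte line. The agent was dissolved in DMSO, diluted 1:100 in medium, then serially diluted in half-log10 steps, giving a 1:200 final compound dilution. Cells were added, followed shortly by HIV-1, and incubated for 6 days at 37 °C in 5% CO2. Viable cells were read by XTT formazan spectrophotometry, with microscopic confirmation. Drug-treated infected wells were compared against drug-treated uninfected (toxicity) wells and untreated controls.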

CEM-SS [5] = assay: The compound was tested for anti HIV activity in CEM-SS cell lines; format: functional, cell-based; conditions: Homo sapiens; in short: as §1
[6] = Therapeutic index value against H9 lymphocytes; No suppression; format: cell-based; conditions: human
H9 = assay: The compound was tested for anti HIV activity in H9 lymphocytes; No suppression; format: functional, cell-based, Homo sapiens
[7] = Therapeutic index value of the cpmpound against CEM-SS cells; Inactive; format: cell-based; conditions: human; in short: as §1
CEM-SS [8] = assay: The compound was tested for anti HIV activity in CEM-SS cell lines; Inactive; format: functional, cell-based, Homo sapiens; in short: as §1

Row | SMILES | IC50 [1] | EC50 [2] | selectivity ratio [3] | IC50 ([1]; Human immunodeficiency virus 1) | selectivity ratio [4] | EC50 (CEM-SS [5]) | IC50 (CEM-SS [5]) | Therapeutic index [6] | EC50 (H9) | Therapeutic index [7] | EC50 (CEM-SS [8])
1 | Cc1cc(=O)oc2c3c(ccc12)OC(C)(C)[C@H](OC(=O)C12CCC(C)(C(=O)O1)C2(C)C)[C@@H]3OC(=O)C12CCC(C)(C(=O)O1)C2(C)C (stereo in doubt; 19) | > 157 µM | – | – | – | – | – | – | – | – | – | –
2 | CC1(C)Oc2ccc3c(C(F)(F)F)cc(=O)oc3c2[C@@H](OC(=O)C23CCC(C)(C(=O)O2)C3(C)C)[C@H]1OC(=O)C12CCC(C)(C(=O)O1)C2(C)C (stereo partly drawn) | – | 1810 nM | > 80.1 | > 145 µM | – | – | – | – | – | – | –
3 | Cc1cc(=O)oc2c3c(ccc12)OC(C)(C)[C@H](OS(=O)(=O)CC12CCC(CC1=O)C2(C)C)[C@@H]3O (stereo in doubt; 22) | 42 µM | – | – | – | – | – | – | – | – | – | –
4 | Cc1cc(=O)oc2c3c(ccc12)OC(C)(C)[C@H](O)[C@@H]3OC(=O)C12CCC(C)(C(=O)O1)C2(C)C (stereo partly drawn) | – | – | – | > 219 µM | – | – | – | – | – | – | –
5 | CC1(C)Oc2ccc3ccc(=O)oc3c2[C@@H](OC(=O)C23CCC(C)(C(=O)O2)C3(C)C)[C@H]1OC(=O)C12CCC(C)(C(=O)O1)C2(C)C (stereo partly drawn) | – | 0.256 nM | 137000 | 35 µM | 100 | 0.26 µM | 26 µM | – | – | – | –
6 | CC(=O)O[C@@H]1c2c(ccc3c(C)cc(=O)oc23)OC(C)(C)[C@@H]1OC(C)=O | – | 83100 nM | 2.06 | 171 µM | – | – | – | – | – | – | –
7 | Cc1cc2ccc(=O)oc2c2c1OC(C)(C)[C@H](OC(=O)C13CCC(C)(C(=O)O1)C3(C)C)[C@@H]2OC(=O)C12CCC(C)(C(=O)O1)C2(C)C (stereo partly drawn) | – | 151 nM | 218 | 33 µM | > 532 | 0.376 µM | > 200 µM | – | – | – | –
8 | Cc1cc(=O)oc2c3c(ccc12)OC(C)(C)[C@H](OC(=O)C12CCC(C)(C(=O)O1)C2(C)C)[C@@H]3OC(=O)C12CC3CC(CC(C3)C1)C2 (stereo partly drawn) | – | 600 nM | 35.5 | 21.3 µM | – | – | – | – | – | – | –
9 | CCCc1cc(=O)oc2c3c(ccc12)OC(C)(C)[C@H](OC(=O)C12CCC(C)(C(=O)O1)C2(C)C)[C@@H]3OC(=O)C12CCC(C)(C(=O)O1)C2(C)C (stereo partly drawn) | – | 17.5 nM | > 8630 | > 151 µM | > 262 | 0.763 µM | > 200 µM | – | – | – | –
10 | CC(=O)O[C@@H]1[C@H](OC(=O)C23CC4CC(CC(C4)C2)C3)c2c(ccc3c(C)cc(=O)oc23)OC1(C)C | – | 1140 nM | 16.7 | 19 µM | – | – | – | – | – | – | –
11 | CC(=O)O[C@@H]1[C@H](OC(=O)C23CCC(C)(C(=O)O2)C3(C)C)c2c(ccc3c(C)cc(=O)oc23)OC1(C)C (stereo partly drawn) | – | 55.2 nM | 2230 | 123 µM | – | – | – | – | – | – | –
12 | Cc1cc2ccc3c(c2oc1=O)[C@@H](OC(=O)C12CCC(C)(C(=O)O1)C2(C)C)[C@@H](OC(=O)C12CCC(C)(C(=O)O1)C2(C)C)C(C)(C)O3 (stereo partly drawn) | – | 0.0525 nM | > 2.15e+06 | > 113 µM | > 58.7 | 0.213 µM | > 12.5 µM | – | – | – | –
13 | Cc1cc(=O)oc2c3c(ccc12)OC(C)(C)[C@H](OC(=O)c1cccc(Br)c1)[C@@H]3OC(=O)c1cccc(Br)c1 | – | – | – | > 91.6 µM | – | – | – | Not Active | Not Active | – | –
14 | COc1cc2ccc3c(c2oc1=O)[C@@H](OC(=O)C12CCC(C)(C(=O)O1)C2(C)C)[C@@H](OC(=O)C12CCC(C)(C(=O)O1)C2(C)C)C(C)(C)O3 (stereo partly drawn) | – | 2.38 nM | > 64300 | > 153 µM | 34 | 0.494 µM | 16.8 µM | – | – | – | –
15 | CC1(C)Oc2ccc3c(-c4ccccc4)cc(=O)oc3c2[C@@H](OC(=O)C23CCC(C)(C(=O)O2)C3(C)C)[C@H]1OC(=O)C12CCC(C)(C(=O)O1)C2(C)C (stereo partly drawn) | – | 120 nM | > 1190 | > 143 µM | – | – | – | – | – | – | –
16 | CC(C)c1cc(=O)oc2c3c(ccc12)OC(C)(C)[C@H](OC(=O)C12CCC(C)(C(=O)O1)C2(C)C)[C@@H]3OC(=O)C12CCC(C)(C(=O)O1)C2(C)C (stereo partly drawn) | – | 31.5 nM | > 4790 | > 151 µM | > 219 | 0.584 µM | > 128 µM | – | – | – | –
17 | Cc1cc(=O)oc2c3c(ccc12)OC(C)(C)[C@H](OC(=O)CC(C)C)[C@@H]3OC(=O)CC(C)C | – | – | – | 42 µM | – | – | – | Not Active | Not Active | – | –
18 | COc1cc2ccc(=O)oc2c2c1OC(C)(C)[C@H](OC(=O)C13CCC(C)(C(=O)O1)C3(C)C)[C@@H]2OC(=O)C12CCC(C)(C(=O)O1)C2(C)C (stereo partly drawn) | – | 15800 nM | > 9.68 | > 153 µM | – | – | > 200 µM | – | – | Not Active | Not Active
19 | Cc1cc2c(c3oc(=O)ccc13)[C@@H](OC(=O)C13CCC(C)(C(=O)O1)C3(C)C)[C@@H](OC(=O)C13CCC(C)(C(=O)O1)C3(C)C)C(C)(C)O2 (stereo partly drawn) | – | 0.000239 nM | > 3.97e+08 | > 95 µM | > 3150 | 0.0635 µM | > 200 µM | – | – | – | –
20 | COc1cc2c(c3oc(=O)ccc13)[C@@H](OC(=O)C13CCC(C)(C(=O)O1)C3(C)C)[C@@H](OC(=O)C13CCC(C)(C(=O)O1)C3(C)C)C(C)(C)O2 (stereo partly drawn) | – | 0.192 nM | > 797000 | > 153 µM | > 1560 | 0.128 µM | > 200 µM | – | – | – | –
21 | Cc1cc(=O)oc2c3c(ccc12)OC(C)(C)[C@H](OS(=O)(=O)CC12CCC(CC1=O)C2(C)C)[C@@H]3O (stereo in doubt; 23) | – | – | – | 45 µM | – | – | – | Not Active | Not Active | – | –
22 | Cc1cn([C@H]2C[C@H](N=[N+]=[N-])[C@@H](CO)O2)c(=O)[nH]c1=O [ZIDOVUDINE] | – | 4500 nM | – | – | – | 0.0038 µM | > 1 µM | – | – | – | –
23 | Cc1cc(=O)oc2c3c(ccc12)OC(C)(C)[C@H](OC(=O)Nc1cccc2ccccc12)[C@@H]3OC(=O)Nc1cccc2ccccc12 | – | – | – | 98 µM | – | – | – | Not Active | Not Active | – | –
24 | Cc1cc(=O)oc2c3c(ccc12)OC(C)(C)[C@H](O)[C@@H]3OC(=O)C12CC3CC(CC(C3)C1)C2 | – | – | – | 43.2 µM | – | – | – | Not Active | Not Active | – | –
25 | COc1cc(=O)oc2c3c(ccc12)OC(C)(C)[C@H](OC(=O)C12CCC(C)(C(=O)O1)C2(C)C)[C@@H]3OC(=O)C12CCC(C)(C(=O)O1)C2(C)C (stereo partly drawn) | – | 2.99 nM | > 51200 | > 153 µM | > 1600 | 0.125 µM | > 200 µM | – | – | – | –
26 | Cc1cc(=O)oc2c3c(ccc12)OC(C)(C)[C@H](OC(=O)C12CCC(C)(C(=O)O1)C2(C)C)[C@@H]3OC(=O)C12CCC(C)(C(=O)O1)C2(C)C (stereo in doubt; 8) | – | – | – | > 126 µM | > 3150 | 0.0635 µM | > 200 µM | – | – | – | –
